Measured values taken from ChEMBL document CHEMBL1124035, “1-Amino-substituted 4-methyl-5H-pyrido[4,3-b]indoles (gamma-carbolines) as tricyclic analogues of ellipticines: a new class of antineoplastic agents” (1988).
pIC50: −log10 of the molar value. Blank lines part the entries; values can stand above or below the molecule they belong to.

How the values were obtained:
Mus musculus [1] = assay: Antitumor activity against P388 leukemia in mice at a dose of 5 mg/kg administered intraperitoneally for 5 days; assay type: functional; settings: route intraperitoneal
In short: (§1)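 CDF1 hybrid male or female mice, 10 per group, were inoculated ip on day 0 with 10^6 viable P388 leukemia cells. Drug in distilled water was given ip (0.1 mL/10 g body weight) daily on days 1-5, with vehicle, 5-fluorouracil and BD 84 controls given the same way. T/C = median survival of treated/controls × 100; T/C > 128% counted as significant.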

Calf thymus DNA = assay: Apparent DNA affinity constant; assay type: nucleic-acid assay; settings: Bos taurus
In short: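 Apparent DNA affinity constant was measured by competition with ethidium bromide. Buffer was 20 mM Na2HPO4/NaH2PO4, 0.1 M NaCl, 1 mM EDTA, pH 7.4, with calf thymus DNA at 10 μg/mL. Values are given in 10^6 M⁻¹.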

L1210 = assay: Ability to reduce the cell count to 50% in L1210 culture cells; assay type: functional; settings: Mus musculus, read-out: ID50 (the source's name)
In short: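 L1210 cells in exponential growth in RPMI 1640 with 2 mM glutamine, penicillin/streptomycin and 10% FCS, 37 °C, 5% CO2. Drugs dissolved in distilled water were added to cells at 0.8 × 10^5 cells/mL for 48 h, then cells were counted. ID50 is the concentration halving cell proliferation versus controls, from regression of dose-response data; mean of two independent experiments.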

Mus musculus [2] = assay: Antitumor activity against P388 leukemia in mice at a dose of 80 mg/kg administered intraperitoneally for 5 days; assay type: functional, organism-based; parameters: dose 80 mg/kg; in short: as §1
Mus musculus [3] = assay: Antitumor activity against P388 leukemia in mice at a dose of 20 mg/kg administered intraperitoneally for 5 days; assay type: functional; settings: route intraperitoneal
In short: (§2)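 CDF1 hybrid male or female mice, 10 per group, were inoculated ip with 10^6 viable P388 cells on day 0. Drugs in distilled water were given ip (0.1 mL/10 g body weight) daily D1-5. Vehicle, 5-fluorouracil and BD 84 were given the same way. T/C = median survival day of treated / controls × 100; T/C > 128% was significant; cures counted at D60.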

Mus musculus [4] = assay: Antitumor activity against P388 leukemia in mice at a dose of 10 mg/kg administered intraperitoneally for 5 days; assay type: functional; settings: route intraperitoneal; in short: as §2
Mus musculus [5] = assay: Antitumor activity against P388 leukemia in mice at a dose of 40 mg/kg administered intraperitoneally for 5 days; assay type: functional; settings: route intraperitoneal; in short: as §1
Mus musculus [6] = assay: Antitumor activity against P388 leukemia in mice at a dose of 10 mg/kg administered intraperitoneally for 5 days; It is nontoxic at this dose; assay type: functional; settings: route intraperitoneal; in short: as §2
Mus musculus [7] = assay: Antitumor activity against P388 leukemia in mice at a dose of 2.5 mg/kg administered intraperitoneally for 5 days; assay type: functional; settings: route intraperitoneal; in short: as §2
Mus musculus [8] = assay: (§3) Antitumor activity against P388 leukemia in mice at a dose of 50 mg/kg administered intraperitoneally for 5 days; assay type: functional, organism-based; parameters: dose 50 mg/kg; in short: as §1
Mus musculus [9] = assay: Antitumor activity against P388 leukemia in mice at a dose of 40 mg/kg administered intraperitoneally for 5 days; Nontoxic at this dose; assay type: functional; settings: route intraperitoneal; in short: as §1
Mus musculus [10] = assay: as §3; assay type: functional; settings: route intraperitoneal; in short: as §1
Mus musculus [11] = assay: Antitumor activity against P388 leukemia in mice at a dose of 6 mg/kg administered intraperitoneally for 5 days; assay type: functional; settings: route intraperitoneal; in short: as §1
Mus musculus [12] = assay: Antitumor activity against P388 leukemia in mice at a dose of 100 mg/kg administered intraperitoneally for 5 days; assay type: functional, organism-based; parameters: dose 100 mg/kg; in short: as §2
Mus musculus [13] = assay: Antitumor activity against P388 leukemia in mice at a dose of 24 mg/kg administered intraperitoneally for 5 days; assay type: functional; settings: route intraperitoneal; in short: as §1
Mus musculus [14] = assay: Antitumor activity against P388 leukemia in mice at a dose of 12 mg/kg administered intraperitoneally for 5 days; assay type: functional; settings: route intraperitoneal; in short: as §2
Mus musculus [15] = assay: Antitumor activity against P388 leukemia in mice at a dose of 50 mg/kg administered intraperitoneally for 5 days; Non toxic at this dose; assay type: functional; settings: route intraperitoneal; in short: as §1

Compound: CCN(CC)CCNc1ncc(C)c2c1c1cc(OC)ccc1n2C
K aff (Calf thymus DNA): 80000 M⁻¹ | pIC50 (L1210): 5.92

Compound: CN(C)CCCNc1[nH]ccc2nc3ccc(O)cc3c1-2
T/C (Mus musculus [1]): 102% | T/C (Mus musculus [6]): 115% | K aff (Calf thymus DNA): 70000 M⁻¹ | pIC50 (L1210): 4.95 | T/C (Mus musculus [7]): 111%

Compound: CCN(CC)CCCNc1ncc(C)c2c1c1ccccc1n2C
T/C (Mus musculus [10]): 131% | T/C (Mus musculus [11]): 105% | K aff (Calf thymus DNA): 160000 M⁻¹ | pIC50 (L1210): 6.14 | T/C (Mus musculus [12]): Toxic | T/C (Mus musculus [13]): 118% | T/C (Mus musculus [14]): 110%

Compound: Cc1cnc(NCCCN(C)C)c2c3ccccc3n(C)c12
T/C (Mus musculus [11]): 107% | K aff (Calf thymus DNA): 150000 M⁻¹ | pIC50 (L1210): 6.46 | T/C (Mus musculus [13]): 131% | T/C (Mus musculus [8]): Toxic | T/C (Mus musculus [14]): 114%

Compound: Cc1c[nH]c(NCCNCCO)c2c3ccccc3nc1-2
K aff (Calf thymus DNA): 50000 M⁻¹ | pIC50 (L1210): 5.94 | T/C (Mus musculus [15]): 100% | T/C (Mus musculus [4]): 109%

Now those with a higher pIC50 (L1210), led by results:

K aff (Calf thymus DNA): 250000 M⁻¹ | pIC50 (L1210): 7.00
Compound: CCN(CC)CCCNc1ncc(C)c2c1c1cc(OC)ccc1n2C
T/C (Mus musculus [1]): 107% | T/C (Mus musculus [2]): Toxic | T/C (Mus musculus [3]): 125% | T/C (Mus musculus [4]): 115% | T/C (Mus musculus [5]): 115%

K aff (Calf thymus DNA): 370000 M⁻¹ | pIC50 (L1210): 7.30
Compound: Cc1cnc(NCCCN2CCCC2)c2c3cc(O)ccc3n(C)c12

K aff (Calf thymus DNA): 130000 M⁻¹ | pIC50 (L1210): 6.80
Compound: Cc1c[nH]c(NCCCN(C)C)c2c3ccccc3nc1-2
T/C (Mus musculus [4]): 129% | T/C (Mus musculus [8]): Toxic

K aff (Calf thymus DNA): 110000 M⁻¹ | pIC50 (L1210): 6.82
Compound: CCN(CC)CCNc1ncc(C)c2c1c1cc(O)ccc1n2C
T/C (Mus musculus [1]): 142% | T/C (Mus musculus [3]): 182% | T/C (Mus musculus [4]): 153% | T/C (Mus musculus [9]): 137%

K aff (Calf thymus DNA): 140000 M⁻¹ | pIC50 (L1210): 8.00
Compound: Cc1cnc(NCC(C)CN(C)C)c2c3cc(O)ccc3n(C)c12 (stereo not given)
